# Compound activity (PubChem BioAssay)
# Shown are actives, neighbours in structure and some others; about 3.5% of the full set was active somewhere.
# MrgX1 antagonist – antagonists of human MrgX1 receptor, primary screen, HEK293 cells, Fluo-4 calcium flux. AID 588676, 2011. B-score at 10 µM. 1.3% of 310,000 active. BAM8-22 antagonism; hits give low values;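 active = calcium-response B-score plate-corrected more than 3 library SD below zero, starting fluorescence within 5 deviations, no agonist response on first addition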;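 also: peak minus trough fluorescence over baseline after final BAM8-22 challenge near maximal dose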
# Target sequence (Q96LB2 whole entry, looked up): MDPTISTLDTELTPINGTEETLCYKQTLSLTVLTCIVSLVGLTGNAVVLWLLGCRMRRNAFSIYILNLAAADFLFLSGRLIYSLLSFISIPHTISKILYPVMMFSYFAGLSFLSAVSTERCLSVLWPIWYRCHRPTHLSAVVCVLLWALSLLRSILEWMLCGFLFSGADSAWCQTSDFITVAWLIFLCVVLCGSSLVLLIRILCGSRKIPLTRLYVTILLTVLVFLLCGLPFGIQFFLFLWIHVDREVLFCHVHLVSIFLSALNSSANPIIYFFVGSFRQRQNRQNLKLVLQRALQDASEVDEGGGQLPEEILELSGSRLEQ
# MrgX1 PAM – positive allosteric modulators of MrgX1, primary screen, HEK293 cells, Fluo-4 calcium flux. FDSS; hits give high values. B-score at 10 µM. 0.63% of 310,000 active;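 active = plate-corrected calcium response at least 3 library SD above typical, normal starting fluorescence, not activating the receptor alone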;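 also: compound read alongside a low EC10 to EC30 dose of BAM8-22 agonist; peak minus trough fluorescence over baseline measured at the second addition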
# MrgX1 ag – agonists of human MrgX1 receptor, primary screen, HEK293 cells, Fluo-4 calcium flux. Fluo-4 calcium fluorescence, agonist mode; hits give high values. AID 588627, 2011. Mas-related G-protein coupled receptor member X1 (Homo sapiens), Q96LB2. 0.44% of 310,000 active. B-score at 10 µM;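 active = calcium response B-score plate-corrected fluorescence ratio at least 3 library SD, with starting fluorescence B-score inside 5 SD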
#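 Assay system: stable human MrgX1 HEK293 cell line. Quantity: 15,000 cells per well. Schedule: cells plated overnight, dye loaded 0.5 h 37 °C, 0.5 h room temperature. Detection: Fluo-4 NW calcium-flux fluorescence, kinetic read. Read-out basis: peak-minus-minimum fluorescence over baseline, converted to B scores. Control set: positive and negative control wells on each plate.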
# RGS4 pot – RGS4 potentiators or activators, primary screen, cell-based, HEK293 M3R inducible RGS4, calcium flux. carbachol calcium flux Fluo4; hits give low values. B-score at 10 µM. 0.92% of 310,000 active. AID 463111, 2010;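 active = B-score of the integrated calcium signal more than 4 SD below the library mean, with starting fluorescence not abnormally high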;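 also: negative B-score means reduced calcium response which marks RGS4 activation or potentiation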
#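 Material: Inducible-RGS4 HEK293 cells carrying M3 receptor; also added: carbachol at ECmax as muscarinic agonist stimulus; incubation: compound preincubation 20 min at room temperature before agonist; signal: Fluo4-AM (2 µM) calcium-flux fluorescence, kinetic read; measure: integrated calcium ratio converted to B score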
# RGS4 inh – RGS4 inhibitors, primary screen, cell-based, HEK293 M3R inducible RGS4, calcium flux; Regulator of G-protein signaling 4 (Homo sapiens), P49798; Fluo-4 calcium flux; hits give high values; triggered by carbachol at its EC20; B-score at 10 µM; 0.45% of 310,000 active;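 active = B-score, a plate-corrected calcium signal, over three deviations above library mean, with baseline fluorescence within five deviations of library mean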;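 also: RGS4 expression induced by doxycycline in cells with stable M3 receptor; B-score is computed from the integrated fluorescence ratio over baseline after carbachol; higher B-score means a larger calcium signal and so more RGS4 inhibition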
# Target sequence (P49798 whole entry, looked up): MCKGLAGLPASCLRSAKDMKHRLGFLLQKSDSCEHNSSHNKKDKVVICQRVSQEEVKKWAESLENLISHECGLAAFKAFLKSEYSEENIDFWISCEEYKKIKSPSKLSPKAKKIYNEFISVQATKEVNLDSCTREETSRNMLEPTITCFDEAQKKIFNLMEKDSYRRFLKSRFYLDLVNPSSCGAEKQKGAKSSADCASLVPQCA
# RGS4 block valid – enhanced carbachol calcium response, M3R/RGS4 cells, RGS4 inhibitor project, cell-based, validation screen, HEK293 M3R/RGS4, calcium flux | shares compounds with RGS4 inh | carbachol calcium Fluo-4 fluorescence; carbachol added at its EC20; 0 = buffer wells, 100 = carbachol control | calcium response, % at 10 µM | 65% of 1,700 active;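 active = duplicate-averaged calcium response above the buffer-only control mean plus 5 SD of those controls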;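 also: integrated fluorescence ratio F max minus min over baseline F0; higher response in RGS4-induced cells means RGS4 inhibition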
# M3R Ca ctr – carbachol calcium response in non-induced M3R cells, confirmation, counter-screen for RGS4 inhibitor project, cell-based, HEK293 M3R | shares compounds with RGS4 inh | carbachol calcium Fluo-4; submaximal (EC20) carbachol stimulus; buffer wells 0%, carbachol control wells 100% | activity (percent), % at 10 µM | 20% of 1,900 active; call rule not given here;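 also: RGS4 induction absent so cells express M3R without RGS4; higher means more calcium signal and flags a non-specific hit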
# M3R basal Ca ctr – signal in non-induced cells without carbachol, RGS4 inhibitor counter-screen. shares compounds with RGS4 inh. HEK293 M3R/RGS4 non-induced, Fluo-4 calcium, no carbachol; normalised: buffer wells 0%, carbachol wells 100%. calcium response (agonist-mode artifact), % at 10 µM. 22% of 1,900 active. AID 493001;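 active = duplicate-averaged calcium rise in uninduced cells above buffer wells' mean plus 5 SD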
# Hits are given with their value; - = inactive; . = no result given.
SMILES,MrgX1 antagonist,MrgX1 PAM,MrgX1 ag,RGS4 pot,RGS4 inh,RGS4 block valid,M3R Ca ctr,M3R basal Ca ctr
CCOc1cc(/C=C\c2[nH]c(=O)[nH]c(=O)c2[N+](=O)[O-])ccc1OC(C)CC (stereo not given),-,-,-,-,-,.,-,50%
CCOc1ccc(C(=O)n2cc(C(=O)OC)c3ccccc32)cc1OCC,-,-,-,-,-,.,.,.
COc1ccc(-c2cc(C(=O)NCc3ccco3)c3ccccc3n2)cc1,-,-,-,-,-,.,.,.
O=Cc1ccc(-n2nncc2-c2ccc([N+](=O)[O-])cc2)cc1,-,-,-,-,7.4,42%,66%,-
O=c1[nH][nH]c(-c2ccccc2O)c1C(C[N+](=O)[O-])c1ccc(Cl)cc1Cl (stereo not given),-,-,-,-,6.2,-,-,-
CCCCC1=CC2=C(c3ccco3)C(=O)C(C)(OC(=O)c3ccc(OC)cc3)C(=O)C2=CN1CC1CC1 (stereo not given),-,-,-,-,-,-,-,-
CCOCCCNC(=O)CN1C(=O)COc2ccc(S(=O)(=O)N3CCCC3)cc21,-,-,-,-,-,.,-,-
O=C(CN(C(=O)c1csnn1)c1ccccc1F)NCc1ccccc1,-,-,-,-,-,.,.,.
COc1ccc(CC(=O)Nc2ccc(S(=O)(=O)Nc3cc(C)on3)cc2)cc1OC,-,-,-,-,-,.,.,.
O=C(NCc1ccco1)c1nc2c(nnn2Cc2cccc(Cl)c2)c(=O)[nH]1,-,-,-,-,8,22%,-,-
CCOC(=O)N1CCN(CC(O)COc2ccc3c(c2)CCC3)CC1 (stereo not given),-,-,-,-,-,.,.,.
O=C(/C=C/c1ccc(O)c(O)c1)c1ccc(S(=O)(=O)N2CCCCCC2)cc1,-,-,-,-,16,23%,44%,-
CC1=NN2C(=N)/C(=C\c3ccc(SCc4ccccc4)o3)C(=O)N=C2S1,-,-,-,-,-,.,.,.
CCN1CC=C2C(C#N)=C(N)C(C#N)(C#N)[C@H](c3cccc(OC)c3OC)[C@H]2C1,-,-,-,-,-,.,.,.
CC(C)c1cc(C(C)C)c(S(=O)(=O)NNC(=O)c2ccncc2)c(C(C)C)c1,-,-,-,-,-,.,.,.
O=C1NN(c2ccccc2)C(=O)/C1=C\c1coc2ccc(O)cc2c1=O,-,-,27,-,7.9,30%,-,-
CC(O)(CS(=O)(=O)Cc1ccccc1)c1ccccc1Cl (stereo not given),-,-,-,-,-,.,.,.
O=C(CC(Nc1ccc(F)cc1)C(=O)OCC(=O)c1cccs1)c1ccccc1 (stereo not given),-,-,-,-,6.2,-,-,-
O=[N+]([O-])c1ccc(-[n+]2ccc3ccccc3c2)c([N+](=O)[O-])c1,-,-,-,-,-,.,.,.
Cc1cc(C)c2nc(N3CCCC(C(=O)NCCCN4CCOCC4)C3)sc2c1 (stereo not given),-,-,-,-,-,.,.,.
Cc1c(N=NC2=C(O)CC(C)(C)CC2=O)cc2c(c1[N+](=O)[O-])C(C)(C)CC2(C)C,-,-,-,-,7.4,28%,-,-
COc1ccccc1N(CC(=O)NC(C)(C)C)C(=O)CCC(=O)Nc1nccs1,-,-,-,-,-,.,.,.
CCN(CC)c1ccc(/C=N\N2CCN(Cc3ccc(C)cc3)CC2)cc1,-,-,-,-,-,-,-,-
c1ccc(Nc2nc(N3CCCC3)nc(N3CCOCC3)n2)cc1,-,-,-,-,-,-,-,-
Cc1ccc2cc(/C=C/C(=O)c3ccco3)c(Cl)nc2c1,-,-,-,-,6,-,39%,-
SMILES,MrgX1 antagonist,MrgX1 PAM,MrgX1 ag,RGS4 pot,RGS4 inh,RGS4 block valid,M3R Ca ctr,M3R basal Ca ctr
CC(C)COc1ccc(C(=O)Nc2ccc([N+](=O)[O-])cc2)cc1,-,-,-,-,-,.,.,.
C=CCNC(=O)NC(=O)COC(=O)c1nc2nccc(C)n2n1,-,-,-,-,4.7,-,-,-
CCCCC1=CC2=C(c3ccco3)C(=O)C(C)(OC(=O)c3ccc(OC)cc3)C(=O)C2=CN1c1ccc(OC)cc1 (stereo not given),-,-,-,-,5.3,7.0%,-,-
CC(C)c1ccc(/C=C(\c2nc3ccccc3[nH]2)S(=O)(=O)c2ccccc2)cc1,-,-,-,-,-,.,.,.
COc1nc(N)nc(NC(=O)c2cccs2)c1N=O,-,-,-,-,8.1,16%,-,-
COc1ccc([N+](=O)[O-])cc1NC(=O)C1CCCN1S(=O)(=O)c1cccs1 (stereo not given),-,-,-,-,-,.,.,.
O=C(NNC(=S)Nc1ccccc1)c1cccs1,-,-,-,-,-,.,.,.
CN(Cc1cnccn1)C(=O)CC1C(=O)NCCN1Cc1ccc(F)cc1Cl (stereo not given),-,-,-,-,4.8,-,-,82%
CN1[C@@H]2CC[C@H]1CC(OC(=O)C(O)c1ccccc1)C2 (stereo not given in full),-,-,-,.,.,.,.,.
COC(=O)CSc1[nH]c2ccc(F)cc2c1[N+](=O)[O-],-,-,-,-,19,34%,-,-
COc1ccccc1-c1c(-c2ccc(OCC(=O)NN)cc2O)n[nH]c1C(F)(F)F,-,-,-,-,-,.,-,-
O=C(N/N=C/c1ccc(O)cc1)NC12CC3CC(CC(C3)C1)C2,-,-,-,-,5.2,20%,58%,11%
COc1ccc(Nc2cc(C)nc(N)n2)cc1,-,-,-,-,-,.,.,.
O=[N+]([O-])c1ccccc1-c1cc(-c2ccccc2O)n[nH]1,-,-,-,-,-,-,-,-
CCOC(=O)c1[nH]c2ccc(Br)cc2c1NC(=O)CCN1CCC(C)CC1,-,-,-,-,-,.,.,.
CCOC(=O)CSC1=NC(=O)/C(=C\c2ccc(Cl)cc2)S1,-,-,-,-,-,-,-,18%
O=C(Nc1ccc2nc3n(c(=O)c2c1)CCCCC3)c1c(F)ccc([N+](=O)[O-])c1F,-,-,37,-,5.2,33%,-,12%
O=C(OCCCOC(=O)c1ccc(Br)o1)c1ccc(Br)o1,-,-,-,-,-,.,.,.
